Experimental data pooled from the literature.
Each line is one published result; the experiments were not run side by side.

SMILES | host | sample | route | dose | notes | endpoint | result
CC(C)(O)c1ccccc1-c1ccc2[nH]c(/C=C/c3ccc(C(F)(F)F)cc3)nc2c1 | male human | plasma | oral | 15 mg | single dose, fasted | AUC(0-t) | 1010 ng·h/mL
CC(C)n1cc(C#N)c2cc(-n3cc(C(=O)O)cn3)ccc21 | male human | plasma | oral | 600 mg | single dose, fasted, healthy volunteers | AUC(0-inf) | 99800 ng·h/mL
CN(C(=O)n1cnc(-c2ccc[n+]([O-])c2)c1)C1CCCCC1 | male cynomolgus monkey | plasma | oral | 0.1 mg/kg |  | Tmax | 1 h
CCN(CC)C(=O)[C@@]1(c2ccccc2)C[C@H]1CN | male cynomolgus monkey | plasma | oral | 30 mg/kg |  | Tmax | 4 h
O=C(O)C1CCN(c2ncc(-c3ccc4c(c3)OCCCO4)s2)CC1 | male Swiss mouse | brain | oral | 30 mg/kg | single dose | tissue/plasma ratio | 0.028
CC(C)(C)c1ccc(O)c(CN(Cc2cc(C(C)(C)C)ccc2O)C2CCC(NC(N)=O)CC2)c1 (stereo not drawn) | male C57BL/6 mouse | brain | oral | 10 mg/kg | single dose | tissue/plasma ratio | 0.64
CC(C)Oc1cccc(-c2cnc(N3CCC(C(N)=O)CC3)s2)c1 | male Swiss mouse | brain | oral | 30 mg/kg | single dose | tissue/plasma ratio | 0.29
CC(C)(NC(=O)O[C@@H]1CN2CCC1CC2)c1csc(-c2ccc(F)cc2)n1 | female CD-1 mouse | brain | intraperitoneal | 10 mg/kg | single dose | tissue/plasma ratio | 0.86
COc1cc(C(=O)NC2CCN(C)CC2)c(F)cc1Nc1ncc(C(F)(F)F)c(Oc2cccc3c2C(=O)N(C)C3)n1 | human | plasma | oral | 25 mg | multiple doses, once daily, steady state, patients | AUC | 5.1 µM·h
COc1ccc([C@@H]2CN(C(=O)[C@@H](O)CO)C[C@@]2(C)[C@@H](C)O)cc1OC1CN(c2ccc(C)cn2)C1 | human | plasma | oral | 30 mg | single dose, healthy volunteers | AUC(0-inf) | 6330 ng·h/mL
CCc1nc2c(C)cc(N3CCN(CC(=O)N4CC(O)C4)CC3)cn2c1N(C)c1nc(-c2ccc(F)cc2)c(C#N)s1 | human | plasma | oral | 150 mg | fed, healthy volunteers | AUC(0-inf) | 6400 ng·h/mL
Fc1ccc(COC2CCN(Cc3ccc4[nH]cnc4c3)CC2)cc1F | mouse | brain | intraperitoneal | 5 mg/kg |  | unbound tissue/plasma ratio | 3.7
